Assay [1] relates to Ishikawa. Kind of assay: Relative stimulation of alkaline phosphatase (AlkP) activity in Ishikawa cells. Format: functional, Homo sapiens. A digest of the protocol: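 Ishikawa cells in phenol red-free medium with charcoal-stripped bovine serum, exposed for 3 days to steroid over at least 6 orders of magnitude of concentration. Cells were freeze-thawed, then given 5 mM p-nitrophenyl phosphate at pH 9.8, read kinetically at 405 nm. RSA = (1/EC50 analogue)/(1/EC50 E2) × 100. At least three experiments in duplicate.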

Assay [2] has as its system esterase (Rattus norvegicus). Kind of assay: Relative hydrolytic activity against esterase in rat hepatic microsomes. The note with it: Liver.

`C[C@]12CC[C@@H]3c4ccc(O)cc4CC[C@H]3[C@@H]1CCC2=O` [ESTRONE] displayed an RSA in assay [1] of 7.
In the case of `CCOC(=O)C[C@@H]1C[C@H]2[C@@H]3CCc4cc(O)ccc4[C@H]3CC[C@]2(C)[C@H]1O`, in assay [2], the RHA was 700. In assay [1], the RSA is on record as 0.3.
Taken in the same sequence, the figures for `COC(=O)CC[C@@H]1C[C@H]2[C@@H]3CCc4cc(O)ccc4[C@H]3CC[C@]2(C)[C@H]1O` were 910 and 0.
Take `C[C@]12CC[C@@H]3c4ccc(O)cc4CC[C@H]3[C@@H]1C[C@@H](CCC(=O)O)[C@@H]2O`: the RSA in assay [1] is 0.
Compound `CC(C)OC(=O)[C@@H]1C[C@H]2[C@@H]3CCc4cc(O)ccc4[C@H]3CC[C@]2(C)[C@H]1O` came in with an RSA in assay [1] of 0.1.
Turning to `COC(=O)C[C@@H]1C[C@H]2[C@@H]3CCc4cc(O)ccc4[C@H]3CC[C@]2(C)[C@H]1O`, the RHA in assay [2] came out at 340. In assay [1], this compound showed an RSA of 0.5.
`C[C@]12CC[C@@H]3c4ccc(O)cc4CC[C@H]3[C@@H]1C[C@@H](CC(=O)O)[C@@H]2O` yielded an RSA in assay [1] of 0.
